Reference: ChEMBL document CHEMBL1255304, “In vitro phenotypic susceptibility of human immunodeficiency virus type 2 clinical isolates to protease inhibitors” (Antimicrob Agents Chemother, 2008)

What was measured:
[1] = system: Human immunodeficiency virus 2; assay: Antiviral activity against HIV 2 subtype H expressing 10I-34E-40P-41Y-60H-63N-70T-73G-82F-89L-92E protease gene sequence from HIV2 infected patient plasma and PBMC obtained at T1 during compound treatment measured after 13 months; type: functional, organism-based; settings: Human immunodeficiency virus 2, subtype H
How it was run: (§1)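 Virus isolated by PBMC coculture from patient samples taken before (T0) or during (T1, T2) protease inhibitor exposure, with protease genes sequenced from plasma and PBMC isolates. Susceptibility was tested in the ANRS PBMC assay, and the 50% inhibitory concentration (IC50) was reported.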

[2] = system: Human immunodeficiency virus 2; assay: Antiviral activity against HIV 2 subtype A clinical isolate expressing 14H-17D-43T-68N/D protease gene sequence from HIV2 infected patient plasma and PBMC obtained before compound treatment measured after 13 months; type: functional, organism-based; settings: Human immunodeficiency virus 2, subtype A; how it was run: as §1
[3] = system: Human immunodeficiency virus 2; assay: Antiviral activity against HIV 2 subtype A clinical isolate expressing 5L/F-14Y/H-17G/D-43T-54I/M-62V/A-70R/K-71I protease gene sequence from HIV2 infected patient plasma and PBMC obtained at T1 during compound treatment measured after 13 months; type: functional, organism-based; settings: Human immunodeficiency virus 2, subtype A; how it was run: as §1
[4] = system: Human immunodeficiency virus 2; assay: Antiviral activity against HIV 2 subtype A clinical isolate expressing 14H-60K/N-65E protease gene sequence from HIV2 infected patient plasma and PBMC obtained before compound treatment measured after 13 months; type: functional, organism-based; settings: Human immunodeficiency virus 2, subtype A; how it was run: as §1
[5] = system: Human immunodeficiency virus 2; assay: Antiviral activity against HIV 2 subtype A clinical isolate expressing 54M-65E-71I-74N-90M protease gene sequence from HIV2 infected patient plasma and PBMC obtained at T1 during compound treatment measured after 13 months; type: functional, organism-based; settings: Human immunodeficiency virus 2, subtype A; how it was run: as §1
[6] = system: Human immunodeficiency virus 2; assay: Antiviral activity against HIV 2 subtype A clinical isolate expressing 10I-17D-40D-43I-46V-66V/A-70R/K protease gene sequence from HIV2 infected patient plasma and PBMC obtained before compound treatment measured after 13 months; type: functional, organism-based; settings: Human immunodeficiency virus 2, subtype A; how it was run: as §1
[7] = system: Human immunodeficiency virus 2; assay: Antiviral activity against HIV 2 subtype A clinical isolate expressing 10I-17D-40D-43I-45K/R-46V-54M-64I/V-69K/R-71V/I-90M protease gene sequence from HIV2 infected patient plasma and PBMC obtained at T1 during compound treatment measured after 13 months; type: functional, organism-based; settings: Human immunodeficiency virus 2, subtype A; how it was run: as §1
[8] = system: Human immunodeficiency virus 2; assay: Antiviral activity against HIV 2 subtype A clinical isolate expressing 14H-40D-70K-72R/K-91T/S protease gene sequence from HIV2 infected patient plasma and PBMC obtained before compound treatment measured after 13 months; type: functional, organism-based; settings: Human immunodeficiency virus 2, subtype A; how it was run: as §1
[9] = system: Human immunodeficiency virus 2; assay: Antiviral activity against HIV 2 subtype A clinical isolate expressing 10I-40D-43I-70K-82F-84V-85L-89V-90M-91T/L-98N/K protease gene sequence from HIV2 infected patient plasma and PBMC obtained at T1 during compound treatment measured after 13 months; type: functional, organism-based; settings: Human immunodeficiency virus 2, subtype A; how it was run: as §1
[10] = system: Human immunodeficiency virus 2; assay: Antiviral activity against HIV 2 subtype A clinical isolate expressing 10V/I-40D-43I-56V-70K-82F-84V-89V-90M protease gene sequence from HIV2 infected patient plasma and PBMC obtained at T2 during compound treatment measured after 3 months; type: functional, organism-based; settings: Human immunodeficiency virus 2, subtype A; how it was run: as §1
[11] = system: Human immunodeficiency virus 2; assay: Antiviral activity against HIV 2 subtype B clinical isolate expressing 14Y-61N-99L protease gene sequence from HIV2 infected patient plasma and PBMC obtained before compound treatment measured after 13 months; type: functional, organism-based; settings: Human immunodeficiency virus 2, subtype B\r\n; how it was run: as §1
[12] = system: Human immunodeficiency virus 2; assay: Antiviral activity against HIV 2 subtype B clinical isolate expressing 14Y-19P-33I-61N-71I-75M-84V-90M protease gene sequence from HIV2 infected patient plasma and PBMC obtained at T1 during compound treatment measured after 13 months; type: functional, organism-based; settings: Human immunodeficiency virus 2, subtype B\r\n; how it was run: as §1
[13] = system: Human immunodeficiency virus 2; assay: Antiviral activity against HIV 2 subtype B clinical isolate expressing 14Y-19P-61N-64V-71I-90M-95I protease gene sequence from HIV2 infected patient plasma and PBMC obtained at T2 during compound treatment measured after 3 months; type: functional, organism-based; settings: Human immunodeficiency virus 2, subtype B\r\n; how it was run: as §1
[14] = system: Human immunodeficiency virus 2; assay: Antiviral activity against HIV 2 subtype B clinical isolate expressing 12T-14Y-19P-40N-41D-61N-62I-96S-99L protease gene sequence from HIV2 infected patient plasma and PBMC obtained before compound treatment measured after 13 months; type: functional, organism-based; settings: Human immunodeficiency virus 2, subtype B\r\n; how it was run: as §1
[15] = system: Human immunodeficiency virus 2; assay: Antiviral activity against HIV 2 subtype B clinical isolate expressing 12Q-14R-17G/D-19P-61N-62I-92A protease gene sequence from HIV2 infected patient plasma and PBMC obtained before compound treatment measured after 13 months; type: functional, organism-based; settings: Human immunodeficiency virus 2, subtype B\r\n; how it was run: as §1
[16] = system: Human immunodeficiency virus 2; assay: Antiviral activity against Human immunodeficiency virus type 2 (ISOLATE ROD) after 13 months; type: functional, organism-based; settings: Human immunodeficiency virus 2, ISOLATE ROD
How it was run: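 Reference strain ROD was tested in the ANRS PBMC assay alongside the clinical isolates, and the 50% inhibitory concentration (IC50) was reported.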

[17] = Antiviral activity against Human immunodeficiency virus type 1 (BRU ISOLATE) after […]; type: functional; settings: Human immunodeficiency virus 1
[18] = system: Human immunodeficiency virus 2; assay: Antiviral activity against HIV 2 subtype H expressing 10I-40P-41Y-60H-63N-70T-73G-89L-92E protease gene sequence from HIV2 infected patient plasma and PBMC obtained before compound treatment measured after 13 months; type: functional, organism-based; settings: Human immunodeficiency virus 2, subtype H; how it was run: as §1

| Structure (SMILES) | IC50 [1] | IC90 [1] | IC50 [2] | IC90 [2] | IC50 [3] | IC90 [3] | IC50 [4] | IC90 [4] | IC50 [5] | IC90 [5] | IC50 [6] | IC90 [6] | IC50 [7] | IC90 [7] | IC50 [8] | IC90 [8] | IC50 [9] | IC90 [9] | IC50 [10] | IC90 [10] | other results |
| --- | --- | --- | --- | --- | --- | --- | --- | --- | --- | --- | --- | --- | --- | --- | --- | --- | --- | --- | --- | --- | --- |
| Cc1c(O)cccc1C(=O)N[C@@H](CSc1ccccc1)[C@H](O)CN1C[C@H]2CCCC[C@H]2C[C@H]1C(=O)NC(C)(C)C [NELFINAVIR] | 9000 nM | 24000 nM | 30 nM | 300 nM | 14000 nM | 110000 nM | 60 nM | 800 nM | 3800 nM | 53000 nM | 50 nM | 400 nM | 1200 nM | 15000 nM | 200 nM | 400 nM | > 17600 nM | > 17600 nM | 10000 nM | 81000 nM | IC50 [11]: 200 nM; IC90 [11]: 1000 nM; IC50 [12]: 14000 nM; IC90 [12]: 107000 nM; IC50 [13]: > 17600 nM; IC90 [13]: > 17600 nM; IC50 [14]: 60 nM; IC90 [14]: 200 nM; IC50 [15]: 40 nM; IC90 [15]: 800 nM; IC50 [16]: 50 nM; IC90 [16]: 900 nM; IC50 [17]: 2 nM; IC90 [17]: 100 nM; IC50 [18]: 40 nM; IC90 [18]: 300 nM |
| CC(C)(C)NC(=O)[C@@H]1C[C@@H]2CCCC[C@@H]2CN1C[C@@H](O)[C@H](Cc1ccccc1)NC(=O)[C@H](CC(N)=O)NC(=O)c1ccc2ccccc2n1 [SAQUINAVIR] | 7300 nM | 31000 nM | < 6 nM | < 6 nM | > 12500 nM | > 12500 nM | 5 nM | 50 nM | > 12500 nM | > 12500 nM | 2 nM | 20 nM | 90 nM | 700 nM | 5 nM | 20 nM | 6400 nM | 51000 nM | 22000 nM | 180000 nM | IC50 [11]: 14000 nM; IC90 [11]: 82000 nM; IC50 [12]: 8200 nM; IC90 [12]: 65000 nM; IC50 [13]: 6700 nM; IC90 [13]: 52000 nM; IC50 [14]: 7 nM; IC90 [14]: 20 nM; IC50 [15]: 60 nM; IC90 [15]: 300 nM; IC50 [16]: 10 nM; IC90 [16]: 90 nM; IC50 [17]: 10 nM; IC90 [17]: 40 nM; IC50 [18]: 30 nM; IC90 [18]: 300 nM |
| CC(C)CN(C[C@@H](O)[C@H](Cc1ccccc1)NC(=O)O[C@H]1CO[C@H]2OCC[C@H]21)S(=O)(=O)c1ccc(N)cc1 [DARUNAVIR] | 900 nM | 4700 nM | 9 nM | 30 nM | 600 nM | 7300 nM | 10 nM | 30 nM | 200 nM | 1400 nM | 4 nM | 30 nM | 800 nM | 3000 nM | 4 nM | 20 nM | 500 nM | 2400 nM | 1000 nM | 8100 nM | IC50 [11]: 2 nM; IC90 [11]: 10 nM; IC50 [12]: 500 nM; IC90 [12]: 3900 nM; IC50 [13]: 700 nM; IC90 [13]: 5100 nM; IC50 [14]: 4 nM; IC90 [14]: 20 nM; IC50 [15]: 10 nM; IC90 [15]: 50 nM; IC50 [16]: 5 nM; IC90 [16]: 20 nM; IC50 [17]: 4 nM; IC90 [17]: 9 nM; IC50 [18]: 4 nM; IC90 [18]: 40 nM |
